Assays:
[1] = folding enthalpy; higher = less favourable; fluorescence melt of hairpins on a sequencing array, two-state fit; details: sodium 0.088 M
How it was run: (§1)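 Cy3 signals were normalised both to pre-quench Cy3 and to control constructs. They came from library hairpins carrying annealed Cy3 and quencher oligos on a sequenced MiSeq flow cell, imaged in 50 mM Na-HEPES pH 8.0, 25 mM NaCl, in 2.5 °C steps up to 60 °C. Bootstrapped two-state fits gave melting temperature and folding enthalpy, and four replicates were combined by inverse variance. Fitted temperatures were then raised by 9.35 °C to match UV melts.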

[2] = melting temperature; fluorescence melt of hairpins on a sequencing array, two-state fit, raised by 9.35 °C to match UV melts; details: sodium 0.088 M
How it was run: as §1

Row | Sequence | folding enthalpy [1] [kcal/mol] | Tm [2] [°C]
1 | GATCTTCGTAAAGATC ((((((....)))))) | -40.8 | 44.9
2 | GCTCATGGAAACATGAAC (.(((((....))))).) | -18.3 | 35.7
3 | GCTGTGGGAAACTACAGC (((((.(....).))))) | -41.4 | 53.1
4 | GCAACCGGAAACGGTCGC ((.((((....)))).)) | -29.8 | 52.8
5 | GTCCCGGGAAACCGGGGC (.(((((....))))).) | -19 | 64.3
6 | CGCATACGGAAACGTGCG (((..(((....)))))) | -30.2 | 48.9
7 | GACTTGGGAAACCAAGTC (((((((....))))))) | -35.8 | 62.3
8 | GATCGCCCTGCGATC ((((((...)))))) | -32 | 67.8
9 | GCTACGCGAAAGCTTAGC ((((.((....)).)))) | -20.8 | 55.4
10 | GGCACAGGAAACTATGCC ((((.((....)).)))) | -29.2 | 41.7
11 | GATCATGGACATGATC ((((((....)))))) | -40.7 | 54.3
12 | GCTGGCGAAAGCCCGAGC ((((((....)))..))) | -14.3 | 45.4
13 | GATCTTAAATAAGATC ((((((....)))))) | -31.9 | 38.5
14 | GATGCGCGAAAGCGTATC (((.(((....))).))) | -27.8 | 63
15 | GCGTGTCCACGC ((((....)))) | -32.9 | 61.5
16 | GCGACAGTCGC ((((...)))) | -27.8 | 46.7
17 | GCGACCGAAAGGTTCGC ((((((....))).))) | -33 | 65.6
18 | GATCCCCCACGGGATC ((((((....)))))) | -35.6 | 58.1
19 | GAAACCGGAAACGATTTC ((((.((....)).)))) | -28.9 | 34
20 | GTACAAGGAAACTTGTGC (.(((((....))))).) | -22.3 | 45.4
21 | GAACCCGAAAGGGCTTTC ((((((....)))..))) | -10.4 | 33.8
22 | GATCGCTCGTGCGATC ((((((....)))))) | -41.6 | 67.2
23 | GTGGTACGAAAGTAGCAC (((.(((....))).))) | -42 | 63.2
24 | GGTTTAGAAATAAACC ((((((....)))))) | -29.2 | 45.3

Row | Sequence | folding enthalpy [1] [kcal/mol] | Tm [2] [°C]
25 | GACAGGCGAAAGCCGGTC (((.(((....))).))) | -25.9 | 67.1
26 | GCAACCGAAAGGTGTTGC ((((((....)))..))) | -19 | 50
27 | GATCTTGGAAAGATC ((((((...)))))) | -34.5 | 51.9
28 | GCGACGGGAAACCACCGC (((..((....))..))) | -25.4 | 40.2
29 | GGCACAGGAAACTGTGTC (.(((((....))))).) | -32.2 | 54
30 | GGCATCGGAAACGACGCC (((.(((....))).))) | -42.1 | 52.3
31 | GCCCGCGAAAGCGTTGGC ((((((....)))..))) | -23.2 | 56.2
32 | GGAAGCGAAAGCTTGTCC ((((((....)))..))) | -10.3 | 35.8
33 | GGTGCAGGAAACTGTACC (((.(((....))).))) | -45.4 | 52.6
34 | GGATGTGGAAACATGTCC (((..((....))..))) | -20.9 | 40
35 | GGACAGGGAAACCTGCCC ((.((((....)))).)) | -22.3 | 48.2
36 | GATCATACCTATGATC ((((((....)))))) | -41.5 | 48.6
37 | TCCGAGAAATCGGA (((((....))))) | -19.6 | 46.4
38 | GTCAGCGGAAACGCTAAC ((.((((....)))).)) | -15.2 | 37.4
39 | GCGAGCGAAAGCTCACGC ((((((....)))..))) | -14.8 | 60.8
40 | GCAAAGCGAAAGCTCAGC ((..(((....)))..)) | -10.8 | 33.6
41 | GCGGTGCGAAAGCCGCGC (((..((....))..))) | -27.7 | 68.9
42 | GTGGCTGGAAACAGCTAC ((.((((....)))).)) | -29.3 | 53.9
43 | GCCTTGCGAAAGCGTGGC (((..((....))..))) | -22.8 | 60.3
44 | GTTCGCACGAAAGTGAAC (((..(((....)))))) | -16.3 | 39
45 | GATCTGATACAGATC ((((((...)))))) | -39.4 | 48.7
46 | GATCGAGCAATCGATC ((((((....)))))) | -39.7 | 57.7
47 | GTATCGAAAGATAC (((((....))))) | -25.1 | 52.7
48 | GATCTACTCTAGATC ((((((...)))))) | -31 | 40.6

Row | Sequence | folding enthalpy [1] [kcal/mol] | Tm [2] [°C]
49 | GCGATCTATCGC ((((....)))) | -31 | 55.5
50 | GCGGTCACCCGC ((((....)))) | -24.6 | 56.2
51 | GCTTAGCGAAAGCCAAGC ((((.((....)).)))) | -22.1 | 53.5
52 | GGCGGAGCGAAAGCTGCC (((..(((....)))))) | -17 | 52.3
53 | GTAAGAGGAAACCCTTAC (((((.(....).))))) | -19.6 | 31.4
54 | GTCAGAGGAAACTTTGAC ((((.((....)).)))) | -32.4 | 37.8
55 | CGATGCGGAAACGCCTCG (((.(((....))).))) | -40.4 | 48.1
56 | GCAGATGGAAACACCTGC ((((.((....)).)))) | -28.9 | 44.2
57 | GACATGGGAAACCACGTC (((.(((....))).))) | -26.7 | 38.8
58 | GCGAGAGGAAACCCTCGC (((((.(....).))))) | -27.8 | 54.1
59 | GATTACCGAAAGGTTATC (((.(((....))).))) | -26.1 | 42.4
60 | GATCTCTTGCGAGATC ((((((....)))))) | -42.4 | 51.9
61 | GAGAGTCCGAAAGGACTC (((..(((....)))))) | -8.55 | 60.4
62 | GTTGAGCGAAAGCTGAAC (((.(((....))).))) | -23.9 | 46.2
63 | GCGCCCGTGCGC ((((....)))) | -10.3 | 66.5
64 | GTCTCACGAAAGTGCGAC (((.(((....))).))) | -38.7 | 50.3
65 | GCGGCACCCCGC ((((....)))) | -24.8 | 53.8
66 | GCCCGCGAAAGCGACGGC ((((((....)))..))) | -22.3 | 54.9
67 | GTCTCCGGAAACGGAGGC (.(((((....))))).) | -25.2 | 61.7
68 | GAACACGAAAGTGTGTTC ((((((....)))..))) | -17.8 | 50
69 | GCGTACGGAAACACACGC ((((..(....)..)))) | -28.7 | 38.8
70 | GCCCAGGGAAACCCAGGC (((..((....))..))) | -25.6 | 44.4
71 | GGTCGCGAAAGCGCCACC ((((((....)))..))) | -11.2 | 47.8
72 | GATCATCGCGATGATC ((((((....)))))) | -48.5 | 59.7

Row | Sequence | folding enthalpy [1] [kcal/mol] | Tm [2] [°C]
73 | GAGGGTGGAAACACTCTC (((.(((....))).))) | -29.9 | 52.3
74 | GCTATTCGAAAGAAAGC (((.(((....)))))) | -20.1 | 32.1
75 | GGTCCGCGAAAGCGTACC (((.(((....))).))) | -27.2 | 54.1
76 | GTCACGGGAAACCGTGAC (((((((....))))))) | -35.5 | 68.9
77 | GGAATCGAAAGATCCTCC ((((((....)))..))) | -21.4 | 42.7
78 | GCATCAACGAAAGTTTGC (((..(((....)))))) | -16.9 | 30.8
79 | GCTTTGCGAAAGCTGAGC (((..((....))..))) | -15.2 | 56.8
80 | GCTGTGACGAAAGTCAGC (((..(((....)))))) | -15.1 | 47
81 | GCTGTGCGAAAGCTCAGC ((((.((....)).)))) | -36.8 | 68
82 | GATCTAGGATTAGATC ((((((....)))))) | -29.1 | 44.8
83 | GCTCTAGGAAACTAGAAC (.(((((....))))).) | -14.2 | 29.7
84 | GACGTACCGAAAGGTGTC (((..(((....)))))) | -22.4 | 41.9
85 | GGAAACGAAAGTTTCC ((((((....)))))) | -34.6 | 63.3
86 | GTCGTGGGAAACTGCGAC ((((..(....)..)))) | -18.5 | 46.9
87 | GATTGCGAAAGCAAGATC ((((((....)))..))) | -14.8 | 50.2
88 | GATCCTTAGGAGGATC ((((((....)))))) | -39.2 | 51
89 | GGCTGTGGAAACGTAGCC ((((..(....)..)))) | -29.9 | 48.9
90 | GATCATGACATGATC ((((((...)))))) | -40.3 | 49.7
91 | GATCGAGTGGTCGATC ((((((....)))))) | -8.38 | 53.9
92 | GTGACGGGAAACCGTTAC ((.((((....)))).)) | -22.2 | 51.9
93 | GGGGTAGGAAACTACCTC (.(((((....))))).) | -20 | 48
